# What was measured:
# Stearoyl-CoA desaturase = molecular target: T1, Stearoyl-CoA desaturase (Homo sapiens, UniProt O00767); assay: Inhibition of recombinant human SCD1 expressed in baculovirus expression system assessed as reduction in [3H]H2O production using stearoyl [9,10-3H]CoA as substrate in presence of NADH incubated for 30 mins by scintillation counting method
# T1 sequence (O00767 whole entry): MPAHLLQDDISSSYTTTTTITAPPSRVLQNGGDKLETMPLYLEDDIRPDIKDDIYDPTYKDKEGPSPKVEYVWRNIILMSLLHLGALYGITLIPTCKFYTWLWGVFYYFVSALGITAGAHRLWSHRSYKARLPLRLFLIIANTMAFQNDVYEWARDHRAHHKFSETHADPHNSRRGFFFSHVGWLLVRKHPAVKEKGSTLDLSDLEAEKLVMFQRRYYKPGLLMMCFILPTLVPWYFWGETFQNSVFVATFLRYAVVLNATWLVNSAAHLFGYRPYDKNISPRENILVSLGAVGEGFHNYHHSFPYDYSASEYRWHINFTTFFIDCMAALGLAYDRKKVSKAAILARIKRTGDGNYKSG
# Summary of the method: (§1)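 Desaturation of [9,10-3H]stearoyl-CoA measured as released [3H]H2O. Water was separated from charcoal-adsorbed substrate by filtration and counted by scintillation. Remaining activity = (compound − background)/(control − background). DMSO wells served as control and pre-stopped wells as background. IC50 was interpolated from the two points bracketing 50%.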
# Mus musculus [1] = assay: Ex vivo inhibition of SCD1 in C57BL/6J mouse liver assessed as residual activity at 1 mg/kg, po treated for 6 hrs followed by incubation with [14C]stearoyl-CoA substrate for 10 mins by TLC assay relative to control; type: functional
# Summary of the method: (§2)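 Male 6-week-old C57BL/6J mice dosed orally as a suspension in 0.5% methylcellulose. Liver or eyelid was taken 6 or 24 h later and homogenized in 100 mM Tris-HCl pH 7.4 with 0.25 M sucrose. S9 was obtained at 10,000 × g, 4 °C. S9 was incubated with [14C]stearoyl-CoA, NADH, MgCl2 and cytochrome b5 at room temperature, 10 min for liver and 30 min for eyelid. Lipids were saponified and run on AgNO3 TLC to quantify stearate and oleate. Result is % of vehicle control.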
# Mus musculus [2] = assay: Ex vivo inhibition of SCD1 in C57BL/6J mouse eyelid assessed as residual activity at 1 mg/kg, po treated for 6 hrs followed by incubation with [14C]stearoyl-CoA substrate for 30 mins by TLC assay relative to control; type: organism-based; summary of the method: as §2
# Mus musculus [3] = assay: Ex vivo inhibition of SCD1 in C57BL/6J mouse liver assessed as residual activity at 10 mg/kg, po treated for 24 hrs followed by incubation with [14C]stearoyl-CoA substrate for 10 mins by TLC assay relative to control; type: functional; summary of the method: as §2
# Mus musculus [4] = assay: Ex vivo inhibition of SCD1 in C57BL/6J mouse eyelid assessed as residual activity at 100 mg/kg, po treated for 24 hrs followed by incubation with [14C]stearoyl-CoA substrate for 30 mins by TLC assay relative to control; type: organism-based; summary of the method: as §2
# Acyl-CoA desaturase 1 = molecular target: T2, Acyl-CoA desaturase 1 (Mus musculus, UniProt P13516); assay: Inhibition of mouse liver microsome SCD assessed as reduction in [3H]H2O production using stearoyl [9,10-3H]CoA as substrate in presence of NADH incubated for 30 mins by scintillation counting method; type: microsomes; summary of the method: as §1
# T2 sequence (P13516 whole entry): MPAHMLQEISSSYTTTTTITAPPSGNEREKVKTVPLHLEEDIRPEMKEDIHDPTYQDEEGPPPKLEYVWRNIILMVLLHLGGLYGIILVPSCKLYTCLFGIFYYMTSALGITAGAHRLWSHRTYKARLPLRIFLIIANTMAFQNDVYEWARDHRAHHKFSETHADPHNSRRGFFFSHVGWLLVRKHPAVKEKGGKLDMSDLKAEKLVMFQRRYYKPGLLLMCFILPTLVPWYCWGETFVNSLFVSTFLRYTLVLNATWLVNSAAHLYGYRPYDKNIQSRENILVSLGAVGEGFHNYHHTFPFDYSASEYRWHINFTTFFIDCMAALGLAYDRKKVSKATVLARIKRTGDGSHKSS
# [5] = Inhibition of acetyl-CoA acetyltransferase (unknown origin); parameters: species or system Homo sapiens
# [6] = molecular target: Acyl-CoA (8-3)-desaturase (Homo sapiens, UniProt O60427); assay: Inhibition of delta-5 fatty acid desaturase (unknown origin)
# Sequence of Acyl-CoA (8-3)-desaturase (O60427 whole entry): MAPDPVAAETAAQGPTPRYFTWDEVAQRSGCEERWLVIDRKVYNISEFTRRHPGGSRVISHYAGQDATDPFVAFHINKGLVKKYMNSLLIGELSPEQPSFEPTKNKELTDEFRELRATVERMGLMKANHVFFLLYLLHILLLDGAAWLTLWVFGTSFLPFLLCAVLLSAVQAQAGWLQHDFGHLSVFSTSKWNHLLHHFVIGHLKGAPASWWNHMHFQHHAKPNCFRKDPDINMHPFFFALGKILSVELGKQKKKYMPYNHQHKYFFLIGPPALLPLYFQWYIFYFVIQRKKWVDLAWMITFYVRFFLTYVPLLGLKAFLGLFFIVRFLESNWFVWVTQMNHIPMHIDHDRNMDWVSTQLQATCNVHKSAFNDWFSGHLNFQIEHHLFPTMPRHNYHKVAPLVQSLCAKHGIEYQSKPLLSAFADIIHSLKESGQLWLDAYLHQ
Structure (SMILES),IC50 (Stearoyl-CoA desaturase) [nM],Activity (Mus musculus [1]) [%],Activity (Mus musculus [2]) [%],further results
Cc1csc(NC(=O)c2ccc(CNc3cccc(Cl)c3)cc2)n1,18,,,
Cc1csc(NC(=O)c2ccc(CNc3ccc(Cl)cc3)cc2)n1,760,,,
Cc1csc(NC(=O)c2ccc(CNc3ccccc3C)nc2)n1,310,,,
O=C(Nc1nc(CO)cs1)c1ccc(CNc2ccccc2C(F)(F)F)s1,5.1,9,33,
O=C(Nc1ncc(CCCO)s1)c1ccc(CNc2ccccc2C(F)(F)F)cc1,260,,,
Cc1csc(NC(=O)c2ccc(CNc3ccccc3)cc2)n1,95,,,
Cc1csc(NC(=O)N2CCC(CNc3ccccc3C(F)(F)F)CC2)n1,30,,,
O=C(Nc1nc(CCCO)cs1)c1ccc(CNc2ccccc2C(F)(F)F)cc1,5.2,64,75,
CCCCCCc1ccccc1NCc1ccc(C(=O)Nc2nc(CCO)cs2)s1,4.5,12,104,Activity (Mus musculus [3]): 12%; Activity (Mus musculus [4]): 4%
CC(C)CCc1ccccc1NCc1ccc(C(=O)Nc2nc(CCO)cs2)cc1,5.3,26,63,
O=C(O)CCCc1csc(NC(=O)c2ccc(CNc3ccccc3C(F)(F)F)cc2)n1,2700,,,
CCCCc1ccccc1NCc1ccc(C(=O)Nc2nc(CC(=O)O)cs2)cc1,5.5,76,74,
O=C(O)Cc1csc(NC(=O)c2ccc(CNc3ccccc3-c3ccccc3)cc2)n1,8.7,74,187,
O=C(Nc1nc(CCO)cs1)c1ccc(CNc2ccccc2Cl)cc1,6.4,29,74,Activity (Mus musculus [3]): 66%; Activity (Mus musculus [4]): 35%
CCCCCCc1ccccc1NCc1ccc(C(=O)Nc2nc(CC(=O)O)cs2)cc1,3,31,119,
O=C(Nc1ncc(C(=O)O)s1)c1ccc(CNc2ccccc2C(F)(F)F)cc1,8.1,,,
Cc1csc(NC(=O)c2ccc(CNc3ccccc3C(F)(F)F)cc2)n1,4.1,,,
O=C(Nc1nc(CO)cs1)c1ccc(CNc2ccccc2Cl)cc1,4.3,12,37,
O=C(Nc1nc(CO)cs1)c1ccc(CNc2ccccc2C(F)(F)F)cc1,3.8,20,73,Activity (Mus musculus [3]): 53%; Activity (Mus musculus [4]): 0%
O=C(Nc1nc(CCO)cs1)c1ccc(CNc2ccccc2C(F)(F)F)cc1,4.2,33,136,
Cc1csc(NC(=O)c2ccc(CNc3ccccc3C)cn2)n1,46,,,
CCCCCCCCc1ccccc1NCc1ccc(C(=O)Nc2nc(CC(=O)O)cs2)s1,17,7,77,Activity (Mus musculus [3]): 11%; Activity (Mus musculus [4]): 8%
Cc1csc(NC(=O)c2ccc(COc3ccccc3Cl)cc2)n1,150,,,
Cc1csc(NC(=O)c2ccc(CNc3ccccc3C(=O)O)cc2)n1,3600,,,
O=C(O)Cc1csc(NC(=O)c2ccc(CNc3ccccc3Cl)cc2)n1,13,72,132,

Structure (SMILES),IC50 (Stearoyl-CoA desaturase) [nM],Activity (Mus musculus [1]) [%],Activity (Mus musculus [2]) [%],further results
O=C(O)Cc1csc(NC(=O)c2ccc(CNc3ccccc3Cc3ccccc3)s2)n1,7.5,22,128,Activity (Mus musculus [3]): 20%; Activity (Mus musculus [4]): 76%
CC(C)CCc1ccccc1NCc1ccc(C(=O)Nc2nc(CC(=O)O)cs2)cc1,4.8,19,68,
O=C(Nc1nc(CO)c(C(=O)O)s1)c1ccc(CNc2ccccc2C(F)(F)F)cc1,22,,,
CCCc1ccccc1NCc1ccc(C(=O)Nc2nc(C)cs2)cc1,8.9,,,
O=C(Nc1ncc(CO)s1)c1ccc(CNc2ccccc2C(F)(F)F)cc1,2.8,,,
O=C(O)Cc1cnc(NC(=O)c2ccc(CNc3ccccc3C(F)(F)F)cc2)s1,58,,,
O=C(O)CCc1cnc(NC(=O)c2ccc(CNc3ccccc3C(F)(F)F)cc2)s1,570,,,
Cc1ccccc1NCc1ccc(C(=O)Nc2nc(CC(=O)O)cs2)cc1,14,,,
CCCCCCc1ccccc1NCc1ccc(C(=O)Nc2nc(CC(=O)O)cs2)s1,4.8,12,88,Activity (Mus musculus [3]): 13%; Activity (Mus musculus [4]): 52%
CCCCc1ccccc1NCc1ccc(C(=O)Nc2nc(CCO)cs2)cc1,3,61,94,
Cc1csc(NC(=O)c2ccc(CNc3ccccc3C(F)(F)F)s2)n1,9.7,,,
CCCCc1ccccc1NCc1ccc(C(=O)Nc2nc(CO)cs2)cc1,3.2,10,29,
O=C(Nc1nc(CCCO)c(CCO)s1)c1ccc(CNc2ccccc2C(F)(F)F)cc1,31,,,
O=C(Nc1ncc(CCO)s1)c1ccc(CNc2ccccc2C(F)(F)F)cc1,3.8,,,
CCCCCCCCc1ccccc1NCc1ccc(C(=O)Nc2nc(CC(=O)O)cs2)cc1,4.5,15,127,Activity (Mus musculus [3]): 74%; Activity (Mus musculus [4]): 71%
O=C(O)Cc1csc(NC(=O)c2ccc(CNc3ccccc3C(F)(F)F)cc2)n1,5.1,98,107,
CC(C)CCc1ccccc1NCc1ccc(C(=O)Nc2nc(CC(=O)O)cs2)s1,6.7,19,160,Activity (Mus musculus [3]): 34%; Activity (Mus musculus [4]): 84%
O=C(O)CCc1csc(NC(=O)c2ccc(CNc3ccccc3C(F)(F)F)cc2)n1,6.3,,,
O=C(O)Cc1csc(NC(=O)c2ccc(CNc3ccccc3Cc3ccccc3)cc2)n1,5.5,18,76,Activity (Mus musculus [3]): 53%; Activity (Mus musculus [4]): 100%
Cc1ccccc1NCc1ccc(C(=O)Nc2nc(C(=O)O)cs2)cc1,> 10000,,,
O=C(Nc1nc(CCO)cs1)c1ccc(CNc2ccccc2C(F)(F)F)s1,3.9,10,171,Activity (Mus musculus [3]): 27%; Activity (Mus musculus [4]): 8%
O=C(O)Cc1csc(NC(=O)c2ccc(CNc3ccccc3C(F)(F)F)s2)n1,9,51,124,
Cc1csc(NC(=O)c2ccc(CNc3ccccc3Cl)cc2)n1,9.2,,,
O=C(Nc1ccncc1)c1ccc(COc2ccccc2Cl)cc1,1400,,,IC50 (Acyl-CoA desaturase 1): 510 nM; IC50 [5]: > 30 µM; IC50 [6]: > 30 µM

# From ChEMBL document CHEMBL4265954, “Discovery of potent liver-selective stearoyl-CoA desaturase-1 (SCD1) inhibitors, thiazole-4-acetic acid derivatives, for the treatment of diabetes, hepatic steatosis, and obesity” (Eur J Med Chem, 2018)
